Data on 11 molecules can be found in ChEMBL document CHEMBL4387757, “Synthesis and molecular modeling of novel non-sulfonylureas as hypoglycemic agents and selective ALR2 inhibitors” (Bioorg Med Chem, 2019).

The test system of test [1] is Mus musculus. Nature of the test: Antihyperglycemic activity in alloxan-induced diabetic BALB/c mouse model assessed as blood glucose level at 10 mg/kg measured immediately by glucometry analysis. The test is classed as functional. In outline:
(§1)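 Diabetic BALB/c mice; blood sampled before dosing (0 h) and again at 2, 4, 6 and 8 h to measure blood glucose (mg/dl). Values are means ± SEM from three trials.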

Test [2] has as its target T1, Aldo-keto reductase family 1 member B1 (Homo sapiens, UniProt P15121). The experiment in a line: Selectivity index, ratio of IC50 for ALR1 (unknown origin) to IC50 for ALR2 (unknown origin).
The subject of test [3] is Mus musculus. Nature of the test: Antihyperglycemic activity in alloxan-induced diabetic BALB/c mouse model assessed as reduction in blood glucose level at 10 mg/kg measured after 8 hrs by glucometry analysis relative to control. It counts as functional. In outline: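 Diabetic BALB/c mice; blood glucose measured at 0 h and at 2, 4, 6 and 8 h. Percent inhibition of blood glucose was calculated at 8 h. Three trials.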

For test [4], the system named is Mus musculus. The experiment in a line: Antihyperglycemic activity in alloxan-induced diabetic BALB/c mouse model assessed as blood glucose level at 10 mg/kg measured after 4 hrs by glucometry analysis. It counts as functional. In outline:
as §1

The test system of test [5] is Mus musculus. The experiment in a line: Antihyperglycemic activity in alloxan-induced diabetic BALB/c mouse model assessed as blood glucose level at 10 mg/kg measured after 2 hrs by glucometry analysis. It counts as functional. The method in brief:
as §1

Test [6] concerns Mus musculus. Nature of the test: Antihyperglycemic activity in alloxan-induced diabetic BALB/c mouse model assessed as blood glucose level at 10 mg/kg measured after 8 hrs by glucometry analysis. The test is classed as functional. The method in brief:
as §1

For test [7], the system named is Mus musculus. The experiment in a line: Antihyperglycemic activity in alloxan-induced diabetic BALB/c mouse model assessed as blood glucose level at 10 mg/kg measured after 6 hrs by glucometry analysis. It counts as functional. The method in brief: as §1
The target in test [8] is Aldo-keto reductase family 1 member A1 (Homo sapiens, UniProt P14550). The experiment in a line: Inhibition of ALR1 (unknown origin) using sodium d-glucoronate as substrate preincubated for 10 mins followed by substrate addition by UV-spectrophotometry analysis. The method in brief:
(§2)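 Enzyme activity followed by UV spectrophotometry as the decrease in NADPH absorbance at 340 nm. Valproic acid served as positive control for ALR1, sorbinil for ALR2.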

Test [9] deals with T1, Aldo-keto reductase family 1 member B1. The experiment in a line: Inhibition of ALR2 (unknown origin) using sodium dl-glyceraldehyde as substrate preincubated for 10 mins followed by substrate addition by UV-spectrophotometry analysis. The method in brief:
as §2

Chain of Aldo-keto reductase family 1 member A1 (P14550 2-325 limits assumed): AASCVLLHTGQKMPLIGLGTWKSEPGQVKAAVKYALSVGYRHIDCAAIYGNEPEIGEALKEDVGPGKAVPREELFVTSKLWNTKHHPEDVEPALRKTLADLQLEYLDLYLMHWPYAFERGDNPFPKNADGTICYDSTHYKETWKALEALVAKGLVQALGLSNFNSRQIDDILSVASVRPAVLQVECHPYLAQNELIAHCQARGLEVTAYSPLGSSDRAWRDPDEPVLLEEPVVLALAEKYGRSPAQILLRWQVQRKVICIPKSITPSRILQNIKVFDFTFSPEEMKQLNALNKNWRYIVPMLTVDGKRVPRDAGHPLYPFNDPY

Turning to `O=C(CN1C(=O)NC2(CCCCC2)C1=O)Nc1ccc(Cl)cc1`, the Activity amounted to 406 mg/dL in the test on Mus musculus [1]; 242 mg/dL in the test with Mus musculus [4]; 347 mg/dL in the test with Mus musculus [5]; 85 mg/dL in the test on Mus musculus [6]; 170 mg/dL with Mus musculus [7]. The Ratio IC50 in test [2] was found to be 18.3. The inhibition in vivo at 10 mg/kg in the test on Mus musculus [3] amounted to 79.2%. The IC50 in [8] was determined as 20.7 µM; in test [9], 1130 nM.

For the molecule `Cc1ccc(NC(=O)CN2C(=O)NC3(CCCCC3)C2=O)cc1`, the Activity is 387 mg/dL in the test on Mus musculus [1]; 268 mg/dL in the test on Mus musculus [4]; 305 mg/dL in the test on Mus musculus [5]; 115 mg/dL in the test on Mus musculus [6]; 197 mg/dL in the test with Mus musculus [7]. Moreover, the Ratio IC50 in [2] was determined as 0.63. The inhibition in vivo at 10 mg/kg in the test with Mus musculus [3] is 70.3%. Further, the values for the IC50 in test [8] and in test [9] were 6.43 µM and 10200 nM, respectively.

In the case of `O=C(CN1C(=O)NC2(C1=O)c1ccccc1-c1ccccc12)Nc1ccc(Cl)cc1Cl`, the Activity in the test on Mus musculus [1] is 398 mg/dL; in the test on Mus musculus [4], 223 mg/dL; in the test on Mus musculus [5] it was 290 mg/dL; in the test with Mus musculus [6], 63 mg/dL; with Mus musculus [7] it was 168 mg/dL. The Ratio IC50 in test [2] worked out at 96. Further, in the test on Mus musculus [3], the inhibition in vivo at 10 mg/kg is 84.3%. Also, the IC50 worked out at 35.5 µM in test [8] and 370 nM in [9].

For `O=C(CN1C(=O)NC2(CCCCC2)C1=O)Nc1ccc(Br)cc1`, the Activity came out at 459 mg/dL in the test with Mus musculus [1]; 276 mg/dL in the test on Mus musculus [4]; 386 mg/dL in the test on Mus musculus [5]; 69 mg/dL with Mus musculus [6]; 182 mg/dL in the test with Mus musculus [7]. Moreover, the Ratio IC50 in test [2] is 43.4. Moreover, in the test with Mus musculus [3], the inhibition in vivo at 10 mg/kg worked out at 85.1%. Moreover, the figures for the IC50 in [8] and in test [9] were 31.2 µM and 720 nM, respectively.

Consider `COc1ccc(NC(=O)CN2C(=O)NC3(C2=O)c2ccccc2-c2ccccc23)cc1`, for which the Activity was determined as 320 mg/dL in the test on Mus musculus [1]; 237 mg/dL in the test with Mus musculus [4]; 258 mg/dL in the test on Mus musculus [5]; 370 mg/dL with Mus musculus [6]; 279 mg/dL in the test with Mus musculus [7]. For the same molecule, in [2], the Ratio IC50 was 8.45. The IC50 in test [8] came out at 24.3 µM; in test [9] it was 2870 nM.

Take `O=C(CN1C(=O)NC2(C1=O)c1ccccc1-c1ccccc12)Nc1ccc(Cl)cc1`: the Activity with Mus musculus [1] was determined as 460 mg/dL; with Mus musculus [4], 234 mg/dL; in the test with Mus musculus [5], 350 mg/dL; in the test with Mus musculus [6], 90 mg/dL; in the test on Mus musculus [7] it was 189 mg/dL. The Ratio IC50 in [2] is 21.6. For the same molecule, the inhibition in vivo at 10 mg/kg with Mus musculus [3] is 80.4%. The IC50 amounted to 22.2 µM in test [8] and 1030 nM in test [9].

For `CCOc1cc(CC(=O)N[C@@H](CC(C)C)c2ccccc2N2CCCCC2)ccc1C(=O)O` [REPAGLINIDE], the Activity in the test on Mus musculus [1] worked out at 392 mg/dL; in the test with Mus musculus [4], 259 mg/dL; in the test with Mus musculus [5], 313 mg/dL; in the test on Mus musculus [6], 94 mg/dL; with Mus musculus [7], 160 mg/dL. Also, the inhibition in vivo at 10 mg/kg in the test on Mus musculus [3] was 66.1%.

For the molecule `O=C(CN1C(=O)NC2(C1=O)c1ccccc1-c1ccccc12)Nc1ccc(Br)cc1`, the Activity with Mus musculus [1] is 452 mg/dL; in the test on Mus musculus [4] it was 218 mg/dL; with Mus musculus [5], 331 mg/dL; with Mus musculus [6], 85 mg/dL; in the test on Mus musculus [7] it was 173 mg/dL. Further, in test [2], the Ratio IC50 was 32.6. Also, in the test with Mus musculus [3], the inhibition in vivo at 10 mg/kg was determined as 81.1%. Further, the figures for the IC50 in test [8] and in [9] were 30.3 µM and 930 nM, respectively.

In the case of `Cc1ccc(NC(=O)CN2C(=O)NC3(C2=O)c2ccccc2-c2ccccc23)cc1`, the Activity in the test with Mus musculus [1] turned out to be 358 mg/dL; with Mus musculus [4], 283 mg/dL; in the test on Mus musculus [5] it was 314 mg/dL; with Mus musculus [6], 167 mg/dL; in the test with Mus musculus [7] it was 211 mg/dL. Also, the Ratio IC50 in test [2] was 1.76. The inhibition in vivo at 10 mg/kg in the test with Mus musculus [3] was 53.4%. Besides, the values for the IC50 in test [8] and in test [9] were 10.9 µM and 6210 nM, respectively.

As for `COc1ccc(NC(=O)CN2C(=O)NC3(CCCCC3)C2=O)cc1`, the Activity in the test with Mus musculus [1] worked out at 370 mg/dL; in the test with Mus musculus [4] it was 299 mg/dL; in the test on Mus musculus [5] it was 322 mg/dL; in the test on Mus musculus [6], 163 mg/dL; with Mus musculus [7], 231 mg/dL. For the same molecule, the Ratio IC50 in test [2] turned out to be 9.36. For the same molecule, the inhibition in vivo at 10 mg/kg with Mus musculus [3] amounted to 56.1%. Besides, the IC50 came to 25.8 µM in test [8] and 2760 nM in [9].

`O=C(CN1C(=O)NC2(CCCCC2)C1=O)Nc1ccc(Cl)cc1Cl`: the Activity in the test on Mus musculus [1] was 384 mg/dL; in the test with Mus musculus [4] it was 269 mg/dL; with Mus musculus [5], 319 mg/dL; with Mus musculus [6] it was 121 mg/dL; in the test on Mus musculus [7] it was 217 mg/dL. The Ratio IC50 in test [2] was determined as 16.9. Also, the inhibition in vivo at 10 mg/kg in the test with Mus musculus [3] stood at 68.5%. In addition, the values for the IC50 in test [8] and in [9] were 32.9 µM and 1950 nM, respectively.
